# Measured values pooled from the literature.
# Target: Casein kinase I isoform epsilon (CSNK1E, Homo sapiens, UniProt P49674)
SMILES,assay,setting,quantity,value
Cn1cncc1[C@@](O)(COc1ccc(C#N)cc1-c1ccc(OC(F)(F)F)cc1)c1ccc(C#N)cc1,"cell-free assay, competition with immobilised ligand",1 µM,remaining binding,100%
Nc1ncc(-c2nc(N3CCOCC3)nc(N3CCOCC3)n2)c(C(F)F)n1,"binding, competition with immobilised ligand",10 µM,remaining binding,38%
N#CC1(c2ccccn2)CCN(Cc2cc(C(=O)O)c(=O)n3ccccc23)CC1,"cell-free assay, competition with immobilised ligand",1 µM,remaining binding,100%
COc1ncccc1-c1cnn2ccc(N3CCN(C(=O)OC(C)C)CC3)nc12,"binding, competition with immobilised ligand",1 µM,remaining binding,86%
Cn1cc(-c2cc(F)cc(N3CCn4c(cc5c4CCCC5)C3=O)c2CO)cc(Nc2ccc(N3CCN(C4COC4)CC3)cn2)c1=O,"enzyme activity, inhibitor",0.1 µM,inhibition,12%
O=c1[nH]c2ccccc2n1C1CCN(Cc2ccc(-c3[nH]c4cc5ncnc5cc4nc3-c3ccccc3)cc2)CC1,enzyme activity,0.5 µM,remaining activity,107%
Cc1nn(C)cc1-c1nc2c(N3CCN(Cc4ccc(Cl)cc4)CC3)c(Cl)cnc2[nH]1,"binding, competition with immobilised ligand",1 µM,remaining binding,99%
CC(C)(C)c1cc(C=C(C#N)C#N)cc(Br)c1O,"enzyme activity, inhibitor",0.5 µM,remaining activity,92.1%
Cn1cc(-c2cccc(N3CCc4c(sc5c4CC(C)(C)C5)C3=O)c2CO)cc(Nc2ccncn2)c1=O,"enzyme activity, inhibitor",1 µM,inhibition,1%
